This note sets out measurements from publication PMC9934649 (bioRxiv, 2023).

The structures appear in SMILES notation. “Also recorded” adds a separate entry of the source.

The term IC50 denotes the point on the concentration scale where inhibition reaches its midpoint. Low values mean greater potency in that assay, high ones weaker potency in that assay.

In assay [1] the target is T1, WT human CDKL5 (Homo sapiens, UniProt O76039).
T1 sequence (O76039 1-960): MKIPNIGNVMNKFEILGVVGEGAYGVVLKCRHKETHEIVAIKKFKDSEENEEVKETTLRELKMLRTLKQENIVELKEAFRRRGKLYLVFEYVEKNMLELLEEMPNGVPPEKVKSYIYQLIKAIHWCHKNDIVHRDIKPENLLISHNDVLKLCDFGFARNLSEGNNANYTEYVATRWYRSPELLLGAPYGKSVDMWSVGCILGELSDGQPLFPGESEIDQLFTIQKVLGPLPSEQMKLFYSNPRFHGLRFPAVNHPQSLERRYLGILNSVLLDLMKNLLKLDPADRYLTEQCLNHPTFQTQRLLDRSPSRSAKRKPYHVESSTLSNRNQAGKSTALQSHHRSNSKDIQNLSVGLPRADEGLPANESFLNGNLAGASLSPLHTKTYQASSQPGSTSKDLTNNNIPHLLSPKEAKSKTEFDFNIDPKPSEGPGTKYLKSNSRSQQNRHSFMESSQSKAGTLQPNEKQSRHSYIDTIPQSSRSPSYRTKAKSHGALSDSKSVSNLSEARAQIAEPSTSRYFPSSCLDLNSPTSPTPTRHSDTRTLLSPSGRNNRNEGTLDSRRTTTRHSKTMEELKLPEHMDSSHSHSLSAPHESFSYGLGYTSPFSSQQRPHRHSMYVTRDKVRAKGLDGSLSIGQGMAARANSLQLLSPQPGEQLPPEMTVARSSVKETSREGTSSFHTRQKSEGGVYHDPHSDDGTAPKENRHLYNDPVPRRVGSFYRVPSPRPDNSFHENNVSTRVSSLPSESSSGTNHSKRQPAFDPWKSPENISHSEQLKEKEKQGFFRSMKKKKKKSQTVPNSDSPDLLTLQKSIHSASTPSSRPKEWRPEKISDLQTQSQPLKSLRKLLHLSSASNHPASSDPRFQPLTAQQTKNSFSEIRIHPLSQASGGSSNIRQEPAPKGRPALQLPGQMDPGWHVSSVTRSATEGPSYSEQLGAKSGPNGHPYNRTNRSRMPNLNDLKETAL
Description: CDKL5 in vitro kinase assay. In kind it is biochemical. The conditions noted are these: 10 or 100 nM compound, 50 µM ATP, vs untreated WT CDKL5. In a few lines: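 FLAG-tagged WT human CDKL5, with a K42R kinase-dead control, was made by HeLa-lysate in vitro translation and purified on cobalt spin columns. Enzyme plus myelin basic protein substrate was incubated in kinase buffer with or without 50 µM ATP at 30 °C for 30 min, with test compound at 10 or 100 nM or DMSO. Read by ADP-Glo. Triplicate; one-way ANOVA with Dunnett's test.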

Assay [2] relates to human motor neurons. Description: Neuroprotection assay, ER stress induced by cyclopiazonic acid. In kind it is cell-based. Particulars: for Motor neuron survival in response to ER stress: cyclopiazonic acid, 72 hours, 0.16–10 µM; for Motor neuron survival at low concentrations compared with AT-7519: low concentrations (<200 nM). In a few lines: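 Motor neurons came from NCRM-1 iPSCs carrying a VAChT:TdTomato reporter, differentiated as embryoid bodies for 16 days. They were plated at 2000 cells/well on laminin/poly-ornithine in neurobasal medium with anti-mitotics, B-27, N-2 and GDNF, BDNF, IGF-1 and CNTF. After 48 h, cells were co-treated with cyclopiazonic acid and test compound (4-fold dilutions, 0.16–10 µM, triplicate wells) for 72 h. Calcein AM live cells were counted as % of DMSO-treated survivors.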

Assay [3] has as its target T2, CDKL5 (Homo sapiens, UniProt O76039).
T2 sequence (O76039 1-960): T1 sequence (O76039 1-960)
Description: CDKL5 NanoBRET in-cell target engagement assay. In kind it is cell-based. A general note: BRET reads energy transfer from a luciferase to a nearby fluorophore.

Assay [4] has as its system S33/37/T41 β-Catenin phosphorylation. In kind it is cell-based. The conditions noted are these: rat primary cortical neurons, 1 hour, dose-response. In a few lines:
(§1)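 Cortical neurons were taken from E18.5 Long Evans rat embryos (trypsin 0.25%, 15 min, 37 °C) and plated at 300,000/well on poly-D-lysine/laminin. At DIV11–14, cells were given 5 nM–5 µM test compound or DMSO for 1 h at 37 °C. Lysates were immunoblotted with ECL detection. pEB2 S222 was normalised to total EB2, pβ-catenin to total β-catenin, and CDKL5 to tubulin.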

Assay [5] deals with DYRK1B (Homo sapiens, UniProt Q9Y463). Description: Radiometric HotSpot kinase assay. In kind it is biochemical. Particulars: enzymatic IC50 values. In a few lines:
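Window was taken from enzymatic IC50s. DYRK1B: radiometric HotSpot assay at ATP Km, 10-point dose–response. GSK3β: radiometric assay at ATP Km, 9-point dose–response.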

For assay [6], the system named is S222 EB2 phosphorylation. The experiment in a line: Western blot of S222 EB2 phosphorylation in rat primary cortical neurons. The conditions noted are these: 1 hour, 5 nM, 50 nM, 500 nM or 5 µM. In kind it is cell-based. The method, boiled down: as §1
In general terms: Immunoblotting shows a protein as a band on a membrane.

The test system of assay [7] is CDKL5 expression. The experiment in a line: Western blot of CDKL5 expression in rat primary cortical neurons. Particulars: 1 hour treatment. In kind it is cell-based. In a few lines: as §1
Assay [8] concerns the target GSK3β (Homo sapiens, UniProt P49841). The experiment in a line: GSK3β NanoBRET assay. In kind it is cell-based. Particulars: GSK3β NanoBRET IC50, tracer K8.
Assay [9] deals with T3, CDKL5 kinase domain (Homo sapiens, UniProt O76039, T169D/Y171E).
T3 sequence (O76039 1-303 T169D/Y171E): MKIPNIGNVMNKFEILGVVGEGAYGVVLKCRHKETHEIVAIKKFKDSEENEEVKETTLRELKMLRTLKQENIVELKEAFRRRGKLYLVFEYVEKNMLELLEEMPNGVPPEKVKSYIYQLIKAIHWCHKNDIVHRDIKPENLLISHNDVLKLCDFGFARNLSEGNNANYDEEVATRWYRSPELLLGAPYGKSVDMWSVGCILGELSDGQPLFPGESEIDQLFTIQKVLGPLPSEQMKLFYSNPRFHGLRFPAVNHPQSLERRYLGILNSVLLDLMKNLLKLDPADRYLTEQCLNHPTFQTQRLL
The experiment in a line: Thermal shift assay. In kind it is binding. Particulars: all concentrations evaluated (12.5, 25, or 50 µM). In a few lines:
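The CDKL5 kinase domain (construct boundaries of 4BGQ) was used at 4 µM in 10 mM HEPES-NaOH pH 7.4, 500 mM NaCl with 5× SYPRO Orange. It was incubated with test compound at 12.5, 25 or 50 µM. Fluorescence was recorded on a real-time PCR instrument to derive melting-temperature shifts.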

Assay [10] deals with GSK3α (Homo sapiens, UniProt P49840). The experiment in a line: GSK3α NanoBRET assay. In kind it is cell-based. The conditions noted are these: GSK3α NanoBRET IC50, tracer K8.
GSK3α, sequence (P49840 whole entry): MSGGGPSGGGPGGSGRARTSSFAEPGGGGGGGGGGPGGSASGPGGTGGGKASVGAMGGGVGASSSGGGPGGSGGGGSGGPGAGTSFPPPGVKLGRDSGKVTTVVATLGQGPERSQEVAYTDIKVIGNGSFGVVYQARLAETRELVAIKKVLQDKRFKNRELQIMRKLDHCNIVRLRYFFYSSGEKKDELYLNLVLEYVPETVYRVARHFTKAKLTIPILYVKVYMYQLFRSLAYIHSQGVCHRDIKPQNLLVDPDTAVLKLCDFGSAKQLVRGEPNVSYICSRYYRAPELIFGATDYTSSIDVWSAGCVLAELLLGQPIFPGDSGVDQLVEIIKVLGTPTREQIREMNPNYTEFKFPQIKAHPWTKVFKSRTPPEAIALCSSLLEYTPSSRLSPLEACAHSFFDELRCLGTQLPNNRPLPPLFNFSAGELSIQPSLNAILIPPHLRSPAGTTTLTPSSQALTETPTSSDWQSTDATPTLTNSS
For assay [11], the target named is T2, CDKL5. The experiment in a line: CDKL5 split luciferase assay. In kind it is binding. The conditions noted are these: compound 2 vs compound 4. The method, boiled down:
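Luminescence-based competition binding assay: test compound displaces an active-site-dependent probe from CDKL5. Run as 12-point dose–response in duplicate to give IC50 values.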

DYRK1B, sequence (Q9Y463 whole entry): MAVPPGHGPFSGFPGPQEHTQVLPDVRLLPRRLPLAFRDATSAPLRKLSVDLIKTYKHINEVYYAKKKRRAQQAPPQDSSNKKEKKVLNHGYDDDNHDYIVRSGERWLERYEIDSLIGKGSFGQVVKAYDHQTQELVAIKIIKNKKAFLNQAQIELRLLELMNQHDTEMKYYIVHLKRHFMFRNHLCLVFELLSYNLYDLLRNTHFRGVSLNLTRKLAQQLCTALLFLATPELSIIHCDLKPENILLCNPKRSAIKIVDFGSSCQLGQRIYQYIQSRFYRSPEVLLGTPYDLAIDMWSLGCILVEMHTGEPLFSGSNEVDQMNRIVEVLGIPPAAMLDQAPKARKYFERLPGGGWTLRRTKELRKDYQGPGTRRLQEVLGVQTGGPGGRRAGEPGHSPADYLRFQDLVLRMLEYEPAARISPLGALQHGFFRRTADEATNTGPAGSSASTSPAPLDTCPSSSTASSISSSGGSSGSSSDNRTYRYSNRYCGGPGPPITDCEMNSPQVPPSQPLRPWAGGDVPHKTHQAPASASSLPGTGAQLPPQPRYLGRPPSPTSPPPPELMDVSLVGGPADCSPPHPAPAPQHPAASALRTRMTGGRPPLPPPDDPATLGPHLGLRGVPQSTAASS
GSK3β, sequence (P49841 whole entry, the tested form may be a part): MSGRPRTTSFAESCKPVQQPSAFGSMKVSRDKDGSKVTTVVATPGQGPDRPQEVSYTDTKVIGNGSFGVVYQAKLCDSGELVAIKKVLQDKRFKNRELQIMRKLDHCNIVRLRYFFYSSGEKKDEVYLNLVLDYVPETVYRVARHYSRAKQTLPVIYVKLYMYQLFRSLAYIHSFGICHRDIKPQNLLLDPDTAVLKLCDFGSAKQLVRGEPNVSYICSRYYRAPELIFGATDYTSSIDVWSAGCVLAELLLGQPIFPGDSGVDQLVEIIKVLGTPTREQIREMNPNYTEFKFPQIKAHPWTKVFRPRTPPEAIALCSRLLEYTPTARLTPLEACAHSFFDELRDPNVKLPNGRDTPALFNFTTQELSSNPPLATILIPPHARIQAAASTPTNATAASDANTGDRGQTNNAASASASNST

As to `CS(=O)(=O)CCNCc1ccc(-c2ccc3ncnc(Nc4ccc(OCc5cccc(F)c5)c(Cl)c4)c3c2)o1` [lapatinib, reference compound], the “Effect on CDKL5 kinase activity” value in [1] is on record as “No significant difference”.

Regarding `O=C(NC1CCNCC1)c1n[nH]cc1NC(=O)c1c(Cl)cccc1Cl` [AT-7519, N-(4-piperidinyl)-4-(2,6-dichlorobenzoylamino)-1H-pyrazole-3-carboxamide, reference compound], the “Motor neuron survival in response to ER stress” value in assay [2] is “neuroprotective”.

The compound `O=C(NCC1CCOCC1)c1n[nH]cc1NC(=O)c1c(F)cccc1F` [Compound 4, 4-(2,6-difluorobenzamido)-N-((tetrahydro-2H-pyran-4-yl)methyl)-1H-pyrazole-3-carboxamide] gave an IC50 in assay [3] of 4400 nM. In addition, in [3] (compound 4 vs compound 2), the “Fold less active than compound 2 in CDKL5 NanoBRET” value was ~ 1000 ×. For the same compound, in assay [4], the “Phosphorylation of β-catenin (S33/37/T41)” value is listed as “reduced in a dose-dependent manner”. In assay [5], the “Selectivity window between GSK3β and DYRK1B, the next most potently inhibited kinase” value was 23 fold. Further, the “Effect on CDKL5 kinase activity” value in [1] is reported as “No significant difference”. Also, in assay [2], the “Motor neuron survival in response to ER stress” value is “neuroprotective; also recorded: promote survival of motor neurons” and the “Motor neuron survival at low concentrations compared with AT-7519” value is “better promoted motor neuron survival than AT-7519”. Moreover, in assay [6], the “Phosphorylation of EB2 (S222)” value is on record as “only at the highest concentration”. Also, in assay [7], the CDKL5 expression result is “not altered”.

Turning to `CCN1CCN(Cc2ccc(NC(=O)Nc3ccc(Oc4cc(NC)ncn4)cc3)cc2C(F)(F)F)CC1` [AST-487, reference compound], the “Effect on CDKL5 kinase activity” value in assay [1] was “robust, dose-dependent inhibition”.

As to `O=C(Nc1c[nH]nc1C(=O)NC1CCNCC1)c1cc(F)cc(F)c1` [Compound 2, 4-(3,5-difluorobenzamido)-N-(piperidin-4-yl)-1H-pyrazole-3-carboxamide], the IC50 in assay [3] is 4.6 nM; in [8] it was < 30 nM; in assay [10] it was < 30 nM. Moreover, in assay [4], the “Phosphorylation of β-catenin (S33/37/T41)” value is given as “reduced in a dose-dependent manner”. Besides, in assay [9], the “Change in melting temperature (ΔTm), CDKL5” value was > 6 °C. Further, the “Fold higher potency than compound 4 in split-luciferase CDKL5 assay” value in assay [11] was ~130 fold. The “Effect on CDKL5 kinase activity” value in [1] was “robust, dose-dependent inhibition”. Also, the “Motor neuron survival in response to ER stress” value in assay [2] is listed as “neuroprotective; also recorded: promote survival of motor neurons”. The “Motor neuron survival at low concentrations compared with AT-7519” value in assay [2] is “better promoted motor neuron survival than AT-7519”. In [6], the “Phosphorylation of EB2 (S222)” value is on record as “inhibited in a dose-dependent manner”. Also, the CDKL5 expression entry in assay [7] is reported as “not altered”.
